Test results: ChEMBL document CHEMBL3585272, “Syntheses and Antibacterial Activity of N-Acylated Ciprofloxacin Derivatives Based on the Trimethyl Lock” (ACS Med Chem Lett, 2015)
In brackets after ≈: the same amount, converted by molar mass.

Key:
Micrococcus luteus [1] = experiment: Antibacterial activity against Micrococcus luteus ATCC 10240 at 0.1 mM incubated for 24 hrs at 37 degC by agar diffusion assay; type: functional; settings: ATCC 10240, 24 h, read-out: DIZ
Method in brief: (§1)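 Agar well diffusion. 50 μL of a 0.1 mM solution in 1:9 DMSO/MeOH was added to 9 mm wells in Standard I nutrient agar or Mueller Hinton II agar. Plates were incubated at 37 °C for 24 h, or 44 h for M. vaccae, then inhibition zones were read. Unclear zones were scored separately.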

Mycolicibacterium vaccae [2] = experiment: Antibacterial activity against Mycobacterium vaccae IMET10670 at 0.1 mM incubated for 44 hrs at 37 degC by agar diffusion assay; type: functional; settings: IMET10670, 44 h, read-out: DIZ; method in brief: as §1
Acinetobacter baumannii [3] = experiment: Antibacterial activity against Acinetobacter baumannii ATCC 17961 at 0.1 mM incubated for 24 hrs at 37 degC by agar diffusion assay; type: functional; settings: ATCC 17961, 24 h, read-out: DIZ; method in brief: as §1
Pseudomonas aeruginosa [4] = experiment: Antibacterial activity against wild type Pseudomonas aeruginosa K799 at 0.1 mM incubated for 24 hrs at 37 degC by agar diffusion assay; type: functional; settings: K799, 24 h, read-out: DIZ; method in brief: as §1
Pseudomonas aeruginosa [5] = experiment: Antibacterial activity against Pseudomonas aeruginosa K799/61 at 0.1 mM incubated for 24 hrs at 37 degC by agar diffusion assay; type: functional; settings: K799/61, 24 h, read-out: DIZ; method in brief: as §1
Escherichia coli [6] = experiment: Antibacterial activity against Escherichia coli X580 at 0.1 mM incubated for 24 hrs at 37 degC by agar diffusion assay; type: functional; settings: X580, 24 h, read-out: DIZ; method in brief: as §1
Escherichia coli [7] = experiment: Antibacterial activity against Escherichia coli DC0 at 0.1 mM incubated for 24 hrs at 37 degC by agar diffusion assay; type: functional; settings: DC0, 24 h, read-out: DIZ; method in brief: as §1
Escherichia coli [8] = experiment: Antibacterial activity against Escherichia coli DC2 at 0.1 mM incubated for 24 hrs at 37 degC by agar diffusion assay; type: functional; settings: DC2, 24 h, read-out: DIZ; method in brief: as §1
Acinetobacter baumannii [9] = experiment: Antibacterial activity against Acinetobacter baumannii ATCC 17961 assessed as unclear inhibition zone or inhibition zone with many colonies at 0.1 mM incubated for 24 hrs at 37 degC by agar diffusion assay; type: functional; settings: ATCC 17961, 24 h, read-out: DIZ; method in brief: as §1
Pseudomonas aeruginosa [10] = experiment: Antibacterial activity against wild type Pseudomonas aeruginosa K799 assessed as unclear inhibition zone or inhibition zone with many colonies at 0.1 mM incubated for 24 hrs at 37 degC by agar diffusion assay; type: functional; settings: K799, 24 h, read-out: DIZ; method in brief: as §1
Pseudomonas aeruginosa [11] = experiment: Antibacterial activity against Pseudomonas aeruginosa K799/61 assessed as unclear inhibition zone or inhibition zone with many colonies at 0.1 mM incubated for 24 hrs at 37 degC by agar diffusion assay; type: functional; settings: K799/61, 24 h, read-out: DIZ; method in brief: as §1
Escherichia coli [12] = experiment: Antibacterial activity against Escherichia coli X580 assessed as unclear inhibition zone or inhibition zone with many colonies at 0.1 mM incubated for 24 hrs at 37 degC by agar diffusion assay; type: functional; settings: X580, 24 h, read-out: DIZ; method in brief: as §1
Escherichia coli [13] = experiment: Antibacterial activity against Escherichia coli DC0 assessed as unclear inhibition zone or inhibition zone with many colonies at 0.1 mM incubated for 24 hrs at 37 degC by agar diffusion assay; type: functional; settings: DC0, 24 h, read-out: DIZ; method in brief: as §1
Bacillus subtilis [14] = experiment: Antibacterial activity against Bacillus subtilis ATCC 6633 by broth microdilution method; type: functional
Method in brief: (§2)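 Broth microdilution in Mueller-Hinton broth No.2 (MHII) following CLSI guidelines. The MIC (μM) was read by visual end point. Each compound was tested in triplicate.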

Staphylococcus aureus [15] = experiment: Antibacterial activity against Staphylococcus aureus SG511 by broth microdilution method; type: functional; method in brief: as §2
Micrococcus luteus [16] = experiment: Antibacterial activity against Micrococcus luteus ATCC 10240 by broth microdilution method; type: functional; method in brief: as §2
Mycolicibacterium vaccae [17] = experiment: Antibacterial activity against Mycobacterium vaccae IMET10670 by broth microdilution method; type: functional; method in brief: as §2
Acinetobacter baumannii [18] = experiment: Antibacterial activity against Acinetobacter baumannii ATCC 17961 by broth microdilution method; type: functional; method in brief: as §2
Pseudomonas aeruginosa [19] = experiment: Antibacterial activity against wild type Pseudomonas aeruginosa K799 by broth microdilution method; type: functional; method in brief: as §2
Pseudomonas aeruginosa [20] = experiment: Antibacterial activity against Pseudomonas aeruginosa K799/61 by broth microdilution method; type: functional; method in brief: as §2
Escherichia coli [21] = experiment: Antibacterial activity against Escherichia coli DC0 by broth microdilution method; type: functional; method in brief: as §2
Escherichia coli [22] = experiment: Antibacterial activity against Escherichia coli DC2 by broth microdilution method; type: functional; method in brief: as §2
Bacillus subtilis [23] = experiment: Antibacterial activity against Bacillus subtilis ATCC 6633 at 0.1 mM incubated for 24 hrs at 37 degC by agar diffusion assay; type: functional; settings: ATCC 6633, 24 h, read-out: DIZ; method in brief: as §1
Staphylococcus aureus [24] = experiment: Antibacterial activity against Staphylococcus aureus SG511 at 0.1 mM incubated for 24 hrs at 37 degC by agar diffusion assay; type: functional; settings: SG511, 24 h, read-out: DIZ; method in brief: as §1
Mycolicibacterium vaccae [25] = experiment: Antibacterial activity against Mycobacterium vaccae IMET10670 assessed as unclear inhibition zone or inhibition zone with many colonies at 0.1 mM incubated for 44 hrs at 37 degC by agar diffusion assay; type: functional; settings: IMET10670, 44 h, read-out: DIZ; method in brief: as §1
[26] = Retention time of the compound in presence of methyl mercaptoacetate in CH3CN/PBS solution at 37 degC incubated for 3 hrs by HPLC method; type: physicochemical; settings: buffer

Structure (SMILES) | zone of inhibition at 100 µM (Micrococcus luteus [1]) [mm] | zone of inhibition at 100 µM (Mycolicibacterium vaccae [2]) [mm] | zone of inhibition at 100 µM (Acinetobacter baumannii [3]) [mm] | zone of inhibition at 100 µM (Pseudomonas aeruginosa [4]) [mm] | zone of inhibition at 100 µM (Pseudomonas aeruginosa [5]) [mm] | zone of inhibition at 100 µM (Escherichia coli [6]) [mm] | zone of inhibition at 100 µM (Escherichia coli [7]) [mm] | zone of inhibition at 100 µM (Escherichia coli [8]) [mm] | zone of inhibition at 100 µM (Acinetobacter baumannii [9]) [mm] | MIC (Bacillus subtilis [14]) [µM] | MIC (Staphylococcus aureus [15]) [µM] | MIC (Micrococcus luteus [16]) [µM] | MIC (Mycolicibacterium vaccae [17]) [µM] | MIC (Acinetobacter baumannii [18]) [µM] | MIC (Pseudomonas aeruginosa [19]) [µM] | MIC (Pseudomonas aeruginosa [20]) [µM] | MIC (Escherichia coli [21]) [µM] | MIC (Escherichia coli [22]) [µM] | zone of inhibition at 100 µM (Bacillus subtilis [23]) [mm] | zone of inhibition at 100 µM (Staphylococcus aureus [24]) [mm] | also measured
CC1=C(Br)C(=O)C(C(C)(C)CC(=O)N2CCN(c3cc4c(cc3F)c(=O)c(C(=O)O)cn4C3CC3)CC2)=C(C)C1=O | 19 | 37 | 18 | 29 | 29 | 33 | 17 | 24 | 23 | < 0.05 | 0.1 (≈ 0.0628 µg/mL) | 1.56 (≈ 0.98 µg/mL) | 2 (≈ 1.26 µg/mL) | 0.78 (≈ 0.49 µg/mL) | 5 (≈ 3.14 µg/mL) | 2.5 (≈ 1.57 µg/mL) | 12.5 (≈ 7.86 µg/mL) | 8.33 (≈ 5.24 µg/mL) | 35 | 25 | zone of inhibition at 100 µM (Pseudomonas aeruginosa [10]): 35 mm; zone of inhibition at 100 µM (Pseudomonas aeruginosa [11]): 38 mm; zone of inhibition at 100 µM (Escherichia coli [12]): 40 mm; zone of inhibition at 100 µM (Escherichia coli [13]): 21 mm
CC1=CC(=O)C(C(C)(C)CC(=O)O)=C(C)C1=O | 0 | 0 | 0 | 0 | 0 | 0 | 0 | 0 | – | 50 (≈ 11.8 µg/mL) | > 100 | 50 (≈ 11.8 µg/mL) | 80 (≈ 18.9 µg/mL) | > 100 | > 100 | > 100 | > 100 | > 100 | 0 | 0 | –
CC1=C(N)C(=O)C(C(C)(C)CC(=O)N2CCN(c3cc4c(cc3F)c(=O)c(C(=O)O)cn4C3CC3)CC2)=C(C)C1=O | 17 | 24 | 24 | 22 | 31 | 31 | 16 | 23 | 30 | < 0.05 | < 0.05 | 12.5 (≈ 7.06 µg/mL) | 2 (≈ 1.13 µg/mL) | 0.6 (≈ 0.339 µg/mL) | 2.5 (≈ 1.41 µg/mL) | 5 (≈ 2.82 µg/mL) | 25 (≈ 14.1 µg/mL) | 12.5 (≈ 7.06 µg/mL) | 36 | 31 | zone of inhibition at 100 µM (Mycolicibacterium vaccae [25]): 30 mm; zone of inhibition at 100 µM (Pseudomonas aeruginosa [10]): 32 mm; zone of inhibition at 100 µM (Pseudomonas aeruginosa [11]): 35 mm; zone of inhibition at 100 µM (Escherichia coli [12]): 37 mm; zone of inhibition at 100 µM (Escherichia coli [13]): 23 mm
CC(C)(C)CC(=O)N1CCN(c2cc3c(cc2F)c(=O)c(C(=O)O)cn3C2CC2)CC1 | – | – | – | – | – | – | – | – | – | < 0.05 | 0.4 (≈ 0.172 µg/mL) | 12.5 (≈ 5.37 µg/mL) | 2 (≈ 0.859 µg/mL) | 25 (≈ 10.7 µg/mL) | > 100 | > 100 | > 100 | 100 (≈ 42.9 µg/mL) | – | – | –
COC(=O)CSc1c(C)c(O)c(C)c2c1OC(=O)CC2(C)C | – | – | – | – | – | – | – | – | – | – | – | – | – | – | – | – | – | – | – | – | Retention_time [26]: 9.2 min
c1ccc(N2CCNCC2)cc1 [PHENYLPIPERAZINE] | – | – | – | – | – | – | – | – | – | – | – | – | – | – | – | – | – | – | – | – | Retention_time [26]: 8.5 min
CC1=CC(=O)C(C(C)(C)CC(=O)N2CCN(c3cc4c(cc3F)c(=O)c(C(=O)O)cn4C3CC3)CC2)=C(C)C1=O | 28 | 32 | 26 | 41 | 35 | 32 | 21 | 27 | 32 | < 0.05 | < 0.05 | 0.2 (≈ 0.11 µg/mL) | 0.5 (≈ 0.275 µg/mL) | 0.39 (≈ 0.214 µg/mL) | 1.25 (≈ 0.687 µg/mL) | 2.5 (≈ 1.37 µg/mL) | 12.5 (≈ 6.87 µg/mL) | 6.25 (≈ 3.43 µg/mL) | 39 | 33 | zone of inhibition at 100 µM (Mycolicibacterium vaccae [25]): 42 mm; zone of inhibition at 100 µM (Pseudomonas aeruginosa [11]): 42 mm; zone of inhibition at 100 µM (Escherichia coli [12]): 40 mm; zone of inhibition at 100 µM (Escherichia coli [13]): 29 mm
CC1=CC(=O)C(C(C)(C)CC(=O)N2CCN(c3ccccc3)CC2)=C(C)C1=O | – | – | – | – | – | – | – | – | – | – | – | – | – | – | – | – | – | – | – | – | Retention_time [26]: 11.1 min
CC1=C(N)C(=O)C(C(C)(C)CC(=O)O)=C(C)C1=O | 0 | 0 | 0 | 0 | 0 | 0 | 0 | 0 | – | – | – | – | – | – | – | – | – | – | 0 | 0 | –
CC(C)(C)OC(=O)N1CCN(c2cc3c(cc2F)c(=O)c(C(=O)O)cn3C2CC2)CC1 | – | – | – | – | – | – | – | – | – | < 0.05 | 0.4 (≈ 0.173 µg/mL) | > 100 | 2 (≈ 0.863 µg/mL) | > 100 | > 100 | > 100 | > 100 | > 100 | – | – | –
